According to ChEMBL document CHEMBL3351823, “Synthesis and biological evaluations of new analogs of 2-methoxyestradiol: inhibitors of tubulin and angiogenesis” (Eur J Med Chem, 2014):
The source made the active and inactive calls. No cut-off for these calls is given here.

How the values were obtained:
[1] = Antiangiogenic activity in BAECs after 18 hrs by extracellular matrix assay; assay type: functional, Bos taurus; conditions: baec
Method in brief: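 Extracellular matrix thawed at 4 °C, 50 µl per well, set 10 min at 37 °C. Solid wells incubated 30 min with BAECs (30,000 cells/well), then given analogs at the same concentration. IC50 from three experiments run in duplicate.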

[2] = target: T1, Estrogen receptor (Homo sapiens) (UniProt P03372); assay: Agonist activity at estrogen receptor (unknown origin) expressed in rat PC12 cells coexpressing ER-luc at 10 uM after 24 hrs; assay type: cell-based; conditions: PC-12
T1 sequence (whole entry): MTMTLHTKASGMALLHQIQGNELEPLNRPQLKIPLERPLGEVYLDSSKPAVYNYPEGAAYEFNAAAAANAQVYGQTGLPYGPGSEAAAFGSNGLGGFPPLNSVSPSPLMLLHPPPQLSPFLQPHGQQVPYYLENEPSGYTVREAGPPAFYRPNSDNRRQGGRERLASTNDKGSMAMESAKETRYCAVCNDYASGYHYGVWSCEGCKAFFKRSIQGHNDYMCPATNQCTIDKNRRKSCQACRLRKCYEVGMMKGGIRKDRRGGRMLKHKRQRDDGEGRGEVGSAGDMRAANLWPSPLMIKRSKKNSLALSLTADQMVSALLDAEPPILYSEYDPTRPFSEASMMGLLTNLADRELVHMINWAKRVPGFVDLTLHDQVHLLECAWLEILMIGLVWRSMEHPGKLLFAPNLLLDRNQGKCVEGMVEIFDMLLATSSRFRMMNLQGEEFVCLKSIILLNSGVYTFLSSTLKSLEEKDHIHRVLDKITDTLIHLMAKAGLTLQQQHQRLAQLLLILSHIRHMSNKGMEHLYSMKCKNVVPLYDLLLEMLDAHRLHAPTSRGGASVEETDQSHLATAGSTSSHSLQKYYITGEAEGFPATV
Method in brief: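 PC-12 cells plated at 7 × 10⁴ cells/ml, 37 °C, 5% CO₂; co-transfected with ERE-luc and ER one day after plating (liposome complexes in serum-free DMEM, serum medium restored after 3 h). Treated next day for 24 h; 0.1% DMSO solvent control, 17-β-estradiol positive control. Luciferase read with 1 mM luciferin, normalised to Renilla; 2 independent experiments, n = 3–5.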

[3] = Anticancer activity against human WM35 cells assessed as cell growth inhibition after 5 days by MTT assay; assay type: functional, cell-based; conditions: WM35, 120 h
[4] = test system: K562; assay: Anticancer activity against human K562 cells assessed as cell growth inhibition after 5 days by MTT assay; assay type: functional, cell-based; conditions: K562, 120 h
Method in brief: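 Compounds dissolved in DMSO and serially diluted in medium. Equal volume added to cells at about 40,000 cells/ml, set by doubling time. K562 grown in RPMI with 2-mercaptoethanol, L-glutamine and 10% FCS, no antibiotics. Drug-free wells served as control. Growth read on a plate reader; IC50 taken graphically as % of control growth. Three experiments run in duplicate.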

[5] = target: Tubulin (Sus scrofa, UniProt P02554+P02550); assay: Inhibition of porcine brain tubulin polymerization after 60 mins
Method in brief: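 Wells pre-chilled at 4 °C for 30 min. Mixture of Mes buffer pH 6.6 with MgCl2, GTP, tubulin (50 µl of 11 mg/ml in Mes buffer) and test compound in DMSO. Absorbance recorded at 25 °C over 60 min. Change in optical density compared with untreated controls.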

[6] = Anticancer activity against human OVCAR3 cells assessed as cell growth inhibition after 5 days by MTT assay; assay type: functional, cell-based; conditions: OVCAR-3, 120 h

Compound | IC50 [1] [µM] | Activity [2] | IC50 [4] [µM] | IC50 [5] [µM] | IC50 [3] [µM] | IC50 [6] [µM]
COc1cc2c(cc1O)CC[C@@H]1[C@@H]2CC[C@]2(C)[C@@H](c3cccc4c3CCCN4)CC[C@@H]12 | 3.3 | inactive | 1.3 | 3.7 | 1.9 | 1.5
COc1cc2c(cc1O)CC[C@@H]1[C@@H]2CC[C@]2(C)C(c3cccc4ncccc34)=CC[C@@H]12 | 2 |  | 1.1 | 3.1 | 2.9 | 1.2
COc1cc2c(cc1O)CC[C@@H]1[C@@H]2CC[C@]2(C)C(c3ccc4cnccc4c3)=CC[C@@H]12 | 0.7 |  | 0.4 | 2.2 | 1 | 0.2
COc1cc2c(cc1O)CC[C@@H]1[C@@H]2CC[C@]2(C)[C@@H](c3ccc4ccncc4c3)CC[C@@H]12 | 3.3 |  | > 10 | > 10 | > 10 | > 10
COc1cc2c(cc1O)CC[C@@H]1[C@@H]2CC[C@]2(C)[C@@H](c3ccncc3)CC[C@@H]12 | 4.2 |  | 1.4 | 5.8 | 1.6 | 1
COc1cc2c(cc1O)CC[C@@H]1[C@@H]2CC[C@]2(C)C(c3cccnc3)=CC[C@@H]12 | > 10 | inactive | > 10 |  | > 10 | > 10
COc1cc2c(cc1O)CC[C@@H]1[C@@H]2CC[C@]2(C)[C@@H](O)CC[C@@H]12 [2-METHOXYESTRADIOL] | 3.2 |  | 0.8 | 2.2 | 2.1 | 1.2

Second part, led by results:

IC50 [1] [µM] | Activity [2] | IC50 [4] [µM] | IC50 [5] [µM] | Compound | IC50 [3] [µM] | IC50 [6] [µM]
1.1 | inactive | 0.5 | 2.5 | COc1cc2c(cc1O)CC[C@@H]1[C@@H]2CC[C@]2(C)[C@@H](c3cncc4c3CCCC4)CC[C@@H]12 | 0.9 | 0.4
> 10 |  | > 10 |  | COc1cc2c(cc1O)CC[C@@H]1[C@@H]2CC[C@]2(C)C(c3ccccc3)=CC[C@@H]12 | > 10 | > 10
> 10 |  | > 10 |  | COc1cc2c(cc1O)CC[C@@H]1[C@@H]2CC[C@]2(C)C(c3ccc4ccncc4c3)=CC[C@@H]12 | > 10 | > 10
0.8 | inactive | 0.5 | 4.8 | COc1cc2c(cc1O)CC[C@@H]1[C@@H]2CC[C@]2(C)C(c3cncc4ccccc34)=CC[C@@H]12 | 0.7 | 0.4
2.4 |  | 3.1 | 7.2 | COc1cc2c(cc1O)CC[C@@H]1[C@@H]2CC[C@]2(C)C(c3cccc4cnccc34)=CC[C@@H]12 | 5.1 | 3.9
0.6 |  | 0.7 | 2.1 | COc1cc2c(cc1O)CC[C@@H]1[C@@H]2CC[C@]2(C)[C@@H](c3ccc4cnccc4c3)CC[C@@H]12 | 0.9 | 0.5
1.3 |  | 2.1 | 8.1 | COc1cc2c(cc1O)CC[C@@H]1[C@@H]2CC[C@]2(C)[C@@H](c3cccc4cnccc34)CC[C@@H]12 | 4.1 | 3
0.6 |  | 0.9 | 4.1 | COc1cc2c(cc1O)CC[C@@H]1[C@@H]2CC[C@]2(C)C(c3ccncc3)=CC[C@@H]12 | 1 | 1.2
5.2 | inactive | 1.1 | 5.1 | COc1cc2c(cc1O)CC[C@@H]1[C@@H]2CC[C@]2(C)[C@@H](c3cccnc3)CC[C@@H]12 | 1.9 | 0.8
